Tests used:
Liver microsome [1] = assay: Drug metabolism in dog liver microsomes at 100 uM after 1 hr in presence of NADPH; assay type: ADME, Canis lupus familiaris
In short: (§1)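 Liver microsomes (1 mg/ml protein) in 100 mM phosphate buffer with 100 µM test compound. Reaction started by adding NADPH (1 mM), then run at 37°C for 1 h in a shaking water bath, in duplicate. Controls lacked microsomal protein or NADPH; 7-ethoxycoumarin (100 µM) was the positive control. Metabolites identified by LC/MS/MS.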

Liver microsome [2] = assay: Drug metabolism in rat liver microsomes assessed as BMS-572273 metabolite level at 100 uM after 1 hr in presence of NADPH; assay type: ADME; in short: as §1
[3] = Drug metabolism in cynomolgus monkey cryopreserved hepatocytes at 25 uM after 3 hrs by LC-MS/MS analysis; assay type: ADME, cell-based, Macaca fascicularis, Hepatocyte
In short: (§2)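 Mouse, rat, dog, monkey and human hepatocytes (trypan blue viability checked) at 1.0×10^6 cells/ml in Krebs-Henseleit buffer were incubated with 25 µM compound, in duplicate. Conditions were 37°C, 95/5 O2/CO2, orbital shaking, 3 h. 7-Ethoxycoumarin and 7-hydroxycoumarin (100 µM) served as positive controls, with a cell-free negative control. Reactions were quenched with ice-cold acetonitrile, then sonicated and centrifuged; supernatants were analysed by LC/MS/MS.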

[4] = Drug metabolism in human cryopreserved hepatocytes at 25 uM after 3 hrs by LC-MS/MS analysis; assay type: ADME, cell-based, Hepatocyte
In short: (§3)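 Hepatocytes checked for viability by trypan blue exclusion, then diluted in Krebs-Henseleit buffer to 1.0 × 10^6 cells/ml. Incubated in duplicate with 25 µM compound at 37°C for 3 h on an orbital shaker (80 rpm) under 95/5 O2/CO2. Negative control had no cells. Stopped with ice-cold acetonitrile, sonicated, centrifuged; supernatant analysed by LC/MS/MS.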

[5] = Drug metabolism in human cryopreserved hepatocytes assessed as DPH-123554 metabolite level at 25 uM after 3 hrs by LC-MS/MS analysis; assay type: ADME, cell-based, Hepatocyte; in short: as §3
Hepatocyte [6] = assay: Detection of compound level in mouse hepatocytes treated with 25 uM of BMS-562086 after 3 hrs by LC-MS/MS analysis; assay type: ADME, cell-based; in short: as §2
Hepatocyte [7] = assay: Detection of compound level in human cryopreserved hepatocytes treated with 25 uM of BMS-562086 after 3 hrs by LC-MS/MS analysis; assay type: ADME, cell-based; in short: as §2
[8] = Drug metabolism in mouse hepatocytes assessed as DPH-123554 metabolite level at 25 uM after 3 hrs by LC-MS/MS analysis; assay type: ADME, cell-based, Hepatocyte; in short: as §3
[9] = Drug metabolism in beagle dog hepatocytes assessed as BMS-572273 metabolite level at 25 uM after 3 hrs by LC-MS/MS analysis; assay type: ADME, cell-based, Canis lupus familiaris, Hepatocyte; in short: as §2
[10] = Drug metabolism in cynomolgus monkey cryopreserved hepatocytes assessed as BMS-572273 metabolite level at 25 uM after 3 hrs by LC-MS/MS analysis; assay type: ADME, cell-based, Macaca fascicularis, Hepatocyte; in short: as §2
Liver microsome [11] = assay: Drug metabolism in dog liver microsomes assessed as BMS-572273 metabolite level at 100 uM after 1 hr in presence of NADPH; assay type: ADME, Canis lupus familiaris
In short: (§4)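 Mouse, rat, dog, monkey and human liver microsomes (1 mg/ml protein) were incubated with 100 µM compound in 100 mM phosphate buffer. Reactions were started with 1 mM NADPH and run 1 h at 37°C in duplicate. Controls lacked protein or NADPH, plus a 7-ethoxycoumarin (100 µM) positive control. Metabolites were identified by LC/MS/MS.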

[12] = Drug metabolism in beagle dog hepatocytes at 25 uM after 3 hrs by LC-MS/MS analysis; assay type: ADME, cell-based, Canis lupus familiaris, Hepatocyte; in short: as §2
[13] = Drug metabolism in cynomolgus monkey liver microsomes at 100 uM after 1 hr in presence of NADPH; assay type: ADME, Macaca fascicularis; in short: as §4
[14] = Drug metabolism in human cryopreserved hepatocytes assessed as DPH-124921 metabolite level at 25 uM after 3 hrs by LC-MS/MS analysis; assay type: ADME, cell-based, Hepatocyte; in short: as §3
[15] = Drug metabolism in human cryopreserved hepatocytes assessed as BMS-572273 metabolite level at 25 uM after 3 hrs by LC-MS/MS analysis; assay type: ADME, cell-based, Hepatocyte; in short: as §3
[16] = Drug metabolism in rat hepatocytes assessed as BMS-572273 metabolite level at 25 uM after 3 hrs by LC-MS/MS analysis; assay type: ADME, cell-based, Hepatocyte; in short: as §3
[17] = Drug metabolism in rat hepatocytes assessed as DPH-124921 metabolite level at 25 uM after 3 hrs by LC-MS/MS analysis; assay type: ADME, cell-based, Hepatocyte; in short: as §3
[18] = Drug metabolism in mouse hepatocytes assessed as BMS-572273 metabolite level at 25 uM after 3 hrs by LC-MS/MS analysis; assay type: ADME, cell-based, Hepatocyte; in short: as §3
Liver microsome [19] = assay: Drug metabolism in human liver microsomes assessed as DPH-123554 metabolite level at 100 uM after 1 hr in presence of NADPH; assay type: ADME; in short: as §1
[20] = Drug metabolism in mouse hepatocytes assessed as DPH-124921 metabolite level at 25 uM after 3 hrs by LC-MS/MS analysis; assay type: ADME, cell-based, Hepatocyte; in short: as §3
[21] = Drug metabolism in cynomolgus monkey liver microsomes assessed as BMS-572273 metabolite level at 100 uM after 1 hr in presence of NADPH; assay type: ADME, Macaca fascicularis; in short: as §4
[22] = Drug metabolism in mouse liver microsomes assessed as DPH-124921 metabolite level at 100 uM after 1 hr in presence of NADPH; assay type: ADME; in short: as §1
[23] = Drug metabolism in cynomolgus monkey liver microsomes assessed as DPH-123554 metabolite level at 100 uM after 1 hr in presence of NADPH; assay type: ADME, Macaca fascicularis; in short: as §4
[24] = Drug metabolism in mouse hepatocytes at 25 uM after 3 hrs by LC-MS/MS analysis; assay type: ADME, cell-based, Hepatocyte; in short: as §3
[25] = Drug metabolism in cynomolgus monkey cryopreserved hepatocytes assessed as DPH-123554 metabolite level at 25 uM after 3 hrs by LC-MS/MS analysis; assay type: ADME, cell-based, Macaca fascicularis, Hepatocyte; in short: as §2
[26] = Drug metabolism in mouse liver microsomes assessed as DPH-123554 metabolite level at 100 uM after 1 hr in presence of NADPH; assay type: ADME; in short: as §1
Liver microsome [27] = assay: Drug metabolism in rat liver microsomes assessed as DPH-124921 metabolite level at 100 uM after 1 hr in presence of NADPH; assay type: ADME; in short: as §1
[28] = Drug metabolism in cynomolgus monkey cryopreserved hepatocytes assessed as DPH-124921 metabolite level at 25 uM after 3 hrs by LC-MS/MS analysis; assay type: ADME, cell-based, Macaca fascicularis, Hepatocyte; in short: as §2
[29] = Drug metabolism in rat hepatocytes assessed as DPH-123554 metabolite level at 25 uM after 3 hrs by LC-MS/MS analysis; assay type: ADME, cell-based, Hepatocyte; in short: as §3
[30] = Drug metabolism in cynomolgus monkey liver microsomes assessed as DPH-124921 metabolite level at 100 uM after 1 hr in presence of NADPH; assay type: ADME, Macaca fascicularis; in short: as §4
Liver microsome [31] = assay: Drug metabolism in human liver microsomes assessed as DPH-124921 metabolite level at 100 uM after 1 hr in presence of NADPH; assay type: ADME; in short: as §1
[32] = Drug metabolism in rat hepatocytes at 25 uM after 3 hrs by LC-MS/MS analysis; assay type: ADME, cell-based, Hepatocyte; in short: as §3
[33] = Detection of compound level in beagle dog hepatocytes treated with 25 uM of BMS-562086 after 3 hrs by LC-MS/MS analysis; assay type: ADME, cell-based, Canis lupus familiaris, Hepatocyte; in short: as §2
Liver microsome [34] = assay: Drug metabolism in human liver microsomes at 100 uM after 1 hr in presence of NADPH; assay type: ADME; in short: as §1
[35] = Drug metabolism in mouse liver microsomes at 100 uM after 1 hr in presence of NADPH; assay type: ADME; in short: as §1

| Drug metabolism (Liver microsome [1]) | Drug metabolism (Liver microsome [2]) | Drug metabolism [3] | Drug metabolism [4] | Drug metabolism [5] | Drug metabolism (Hepatocyte [6]) | Drug metabolism (Hepatocyte [7]) | Drug metabolism [8] | Drug metabolism [9] | Drug metabolism [10] | Drug metabolism (Liver microsome [11]) | Drug metabolism [12] | Drug metabolism [13] | Drug metabolism [14] | Drug metabolism [15] | Drug metabolism [16] | Drug metabolism [17] | Drug metabolism [18] | Drug metabolism (Liver microsome [19]) | Drug metabolism [20] | Structure (SMILES) | other results |
| --- | --- | --- | --- | --- | --- | --- | --- | --- | --- | --- | --- | --- | --- | --- | --- | --- | --- | --- | --- | --- | --- |
| metabolite_detected | metabolite_detected | metabolite_detected | metabolite_detected | metabolite_detected | metabolite_detected | metabolite_detected | metabolite_detected | metabolite_detected | metabolite_detected | metabolite_detected | metabolite_detected | metabolite_detected | metabolite_detected | metabolite_detected | metabolite_detected | metabolite_detected | metabolite_detected | metabolite_detected | metabolite_detected | COc1ccc(-c2c(C)nn3c(N)nc(C)nc23)c(C)n1 | Drug metabolism [21]: metabolite_detected; Drug metabolism [22]: metabolite_detected; Drug metabolism [23]: metabolite_detected; Drug metabolism [24]: metabolite_detected; Drug metabolism [25]: metabolite_detected; Drug metabolism [26]: metabolite_detected; Drug metabolism (Liver microsome [27]): metabolite_detected; Drug metabolism [28]: metabolite_detected; Drug metabolism [29]: metabolite_detected; Drug metabolism [30]: metabolite_detected; Drug metabolism (Liver microsome [31]): metabolite_detected; Drug metabolism [32]: metabolite_detected; Drug metabolism [33]: metabolite_detected; Drug metabolism (Liver microsome [34]): metabolite_detected; Drug metabolism [35]: metabolite_detected |
| metabolite_detected | metabolite_detected | metabolite_detected | metabolite_detected | metabolite_detected | metabolite_detected | metabolite_detected | metabolite_detected | metabolite_detected | metabolite_detected | metabolite_detected | metabolite_detected | metabolite_detected | metabolite_detected | metabolite_detected | metabolite_detected | metabolite_detected | metabolite_detected | metabolite_detected | metabolite_detected | CC[C@@H](C)Nc1nc(C)nc2c(-c3ccc(O)nc3C)c(C)nn12 | Drug metabolism [21]: metabolite_detected; Drug metabolism [22]: metabolite_detected; Drug metabolism [23]: metabolite_detected; Drug metabolism [24]: metabolite_detected; Drug metabolism [25]: metabolite_detected; Drug metabolism [26]: metabolite_detected; Drug metabolism (Liver microsome [27]): metabolite_detected; Drug metabolism [28]: metabolite_detected; Drug metabolism [29]: metabolite_detected; Drug metabolism [30]: metabolite_detected; Drug metabolism (Liver microsome [31]): metabolite_detected; Drug metabolism [32]: metabolite_detected; Drug metabolism [33]: metabolite_detected; Drug metabolism (Liver microsome [34]): metabolite_detected; Drug metabolism [35]: metabolite_detected |

From ChEMBL document CHEMBL3526146, “In vitro and in vivo metabolism and pharmacokinetics of BMS-562086, a potent and orally bioavailable corticotropin-releasing factor-1 receptor antagonist” (Drug Metab Dispos, 2012)
